Values without a mark were called inactive. Inconclusive results are not listed. Calls of active or inactive are those of the source.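 Rule for the calls, unless noted: active = viability at or below 27.92% in each of two runs, the all-compound median minus 4 SD; inconclusive = no clear call, values can overlap the other calls; inactive = the rest.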
Key:
[1] = S. cerevisiae growth inhibition in permissive medium (OD615), pilot counter-assay for S. cerevisiae lifespan shortening project, permissive growth control (AID 705;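 active = growth inhibition above 25% in both replicates, a cutoff set 3 SD above the mean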); details: OD615, 24 h, at 10 µM, active compounds read high
Method in brief: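 System: Engineered DeaD yeast | Buffer or medium: SC raffinose/galactose permissive medium | Incubation: Cells pre-grown 4 h, then 24 h compound exposure, 30 °C humidified | Measured by: Absorbance (optical density) at 615 nm | Read-out: Reduction in yeast growth (OD615)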

[2] = S. cerevisiae growth inhibition in restrictive medium, OD615, pilot screen, restrictive growth control, yeast lifespan reduction project (AID 706;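 active = growth inhibition above a set limit, 3 SD over mean compound inhibition, in both replicates, cut at about 43% in these data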;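 note: modified DeaD lifespan yeast strain shifted to restrictive glucose medium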); details: OD615, 48 h, at 10 µM, active compounds read high
Method in brief: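 Material: modified S. cerevisiae; Medium: glucose-based CSMM-D restrictive medium; Compound dosing: one concentration, 10 µM final, 0.25% DMSO; Incubation: 48 h compound exposure at 30 °C; Measured by: OD615.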

[3] = doxorubicin toxicity protection in MRP-1 cells – H69AR cells, CellTiter-Glo, duplicate, MRP-1 activator project, pilot screen (AID 807;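 active = viability increase at or above a cutoff of the median across tested compounds plus 3 SD, cut at about 8.5% in these data, passing the limit was not always enough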;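 note: compound pretreatment 18-22 h then 72 h combined with doxorubicin; 0% = doxorubicin alone and 100% = vehicle without doxorubicin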); details: H69AR viability with doxorubicin, CellTiter-Glo luminescence; at 10 µM; active compounds read high
[4] = viability of HCT116 without oncogenic beta-catenin – human colon tumor cells, pilot screen (AID 823;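 active = cell viability at or below a set limit in both duplicate runs, the limit being the all-compound median minus 4 SD, cut at about 23% in these data, passing the limit was not always enough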;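 note: 0% = wells killed by 20 µM Hyamine and 100% = untreated DMSO cell wells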); details: HCT116 beta-catenin knockout viability, CellTiter-Glo, 60 h; at 10 µM; active compounds read low
[5] = viability of PTEN-null HCT116 cells – cell-based, HCT116 clonal line, CellTiter-Glo, pilot screen (AID 824); details: HCT116 PTEN-deleted viability, 60 h, at 10 µM, active compounds read low;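 note: 0% = 20 µM Hyamine control and 100% = vehicle cell control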
[6] = RAM pathway blockade in budding yeast – dse1pr::URA3 reporter, 5-FOA selection, pilot screen (AID 869;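 active = inhibition over a set limit, the all-compound mean plus 3 SD, in both replicate runs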;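 note: 0% = DMSO wells with no growth and 100% = 10 µM 1-NA-PP1 with full growth; RAM network block rescues cells from 5-FOA so hits raise OD615 growth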); details: S. cerevisiae dse1pr::URA3 5-FOA growth, OD615, 2 d; at 10 µM; active compounds read high; strain carries analog-sensitive mutant Cbk1 kinase
[7] = RAM signaling pathway blockade in yeast – S. cerevisiae, Pdr1DBD-CYC8 efflux-inhibited sensitized strain, primary screen (AID 1298;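 active = RAM network inhibition above 8.4% in each of two replicates, 3 SD over the compound average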;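 note: 0% = DMSO untreated cells without growth and 100% = 10 µM 1-NA-PP1 full growth; higher means more yeast growth rescued from 5-FOA killing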); details: S. cerevisiae cbk1-as DSE1-URA3 strain, 5-FOA growth OD615, 2 d; at 50 µM; active compounds read high

| Compound | growth inhibition [1] [%] | growth inhibition [2] | viability increase [3] [%] | viability [4] [%] | viability [5] [%] | inhibition [6] [%] | RAM network inhibition [7] [%] |
| --- | --- | --- | --- | --- | --- | --- | --- |
| Cn1c(Cn2c(=O)sc3ccccc32)nnc1SCC(N)=O | -17.4 | -3.94% | 0.08 | 110 | 88 | 1.82 | 3.26 |
| COc1cc(OC)c(C2CC(=O)N3CN(C)CSC3=C2C#N)cc1OC (configuration not stated) | 19.5 | 60% (active) | -2.96 | 99.3 | 97.2 | 1.06 | 9.58 |
| O=C1CNC(=O)/C1=C\N1CCN(C(c2ccccc2)c2ccccc2)CC1 | 5.72 | 9.98% | -2.16 | 99.2 | 101 | 2.48 | 1.6 |
| C=CCn1c(SCC(=O)Nc2cc(C)nn2-c2ccccc2)nnc1C1CCCCC1 | -7.09 | -6.5% | -1.14 | 90.8 | 94.3 | 0.165 | 3.38 |
| COc1ccc(Br)cc1/C=N/n1c(C)nnc1C | -14 | -21% | -5.21 | 66 | 67.5 | 1.7 | -0.74 |
| CC(C)n1c(CCC(=O)O)ccc1-c1ccccc1 | 3.21 | 4.49% | -0.71 | 96 | 101 | 0.285 | 1.3 |
| CCOC(=O)c1c(N)sc2c(O)c(Br)ccc12 | -26.9 | -1.8% | -0.49 | 104 | 107 | 1.01 | 5.24 |
| CCn1cc(SCC(=O)NCc2ccc3c(c2)OCO3)c2ccccc21 | -9.14 | -8.28% | -1.84 | 97.9 | 92.7 | 0.495 | 3.73 |
| Cc1sc2nc(SCC(=O)OC(C)C)n(C)c(=O)c2c1C | -2.81 | 31.4% | -1.84 | 105 | 94.8 | 2.59 | 2.75 |
| Cc1noc(C)c1CSCC(=O)OCC(=O)NC1CCCCC1 | -9 | 2.07% | 0.39 | 97.1 | 99.3 | 0.26 | 2.57 |
| CCC(=O)Nc1c2c(nn1-c1ccc(OC)cc1)CS(=O)C2 (configuration not stated) | -6.53 | 5.54% | 0.56 | 102 | 94.1 | 1.37 | 2.55 |
| Cc1nnc(NC(=O)CSc2cn(Cc3ccccc3)c3ccccc23)s1 | -8.99 | -0.275% | -2.83 | 82.2 | 81.2 | 2.86 | 2.77 |
| Cc1ccc2sc(NC(=O)CN3C(=O)CCC3=O)nc2c1C | -10.4 | -12.7% | 2.23 | 114 | 109 | 0.805 | 2.15 |
| COc1cc2[nH]c(=O)n(CCC(=O)NC3CCN(Cc4ccccc4)CC3)c(=O)c2cc1OC | -0.585 | -8.45% | -1.84 | 101 | 94.3 | 2.09 | -0.53 |
| CCOC(=O)CCn1cc(F)c(=O)n(Cc2ccccc2)c1=O | 3.69 | 2.14% | -0.3 | 105 | 96.1 | 0.42 | 1.43 |
| Cc1ccc(C)c(N2CCN(C(=O)CCS(=O)(=O)c3cccc4nonc34)CC2)c1 | -16.3 | -12.5% | -5.38 | 88.8 | 91.8 | 1.31 | 6.07 |
| CCOC(=O)Cn1c(=O)oc2cc(S(=O)(=O)N3CCCC(C(=O)OCC)C3)ccc21 (configuration not stated) | -2.33 | -20.5% | -1.74 | 95.4 | 90.7 | 0.87 | 1.99 |
| Cc1ccc(-c2ccc(CCC(=O)O)n2C(C)C)cc1 | 3.3 | -1.55% | -1.75 | 94.7 | 101 | 2.1 | 4.37 |

| Compound | growth inhibition [1] [%] | growth inhibition [2] | viability increase [3] [%] | viability [4] [%] | viability [5] [%] | inhibition [6] [%] | RAM network inhibition [7] [%] |
| --- | --- | --- | --- | --- | --- | --- | --- |
| CN(C)S(=O)(=O)N1CCC(Cc2ccccc2)CC1 | -9.73 | 3.98% | -0.78 | 85.3 | 85 | -0.275 | 1.8 |
| CCC(C)NC(=O)CS(=O)Cc1nc(-c2cccc(OC)c2)oc1C (configuration not stated) | -12.5 | -1.45% | -1.45 | 98 | 94.5 | 1.23 | 4.44 |
| Cc1c(C(=O)NCC2CCCO2)sc2nc(-c3ccc(F)cc3)cn12 (configuration not stated) | 3.06 | 0.065% | 1.26 | 95.2 | 97.3 | 0.68 | 3.33 |
| Cc1cccc(NS(=O)(=O)c2ccccc2)n1 | -4.51 | 11.2% | 2.49 | 106 | 104 | 0.75 | 0.26 |
| CCC(C)NC(=O)C1CCC(=O)N(c2ccc3c(c2)OCO3)C1c1ccc(OC)cc1 (configuration not stated) | 0.49 | -0.06% | -1.78 | 103 | 100 | 1.02 | 4.2 |
| COc1ccc(OC)c(C2=Nn3c(nnc3-c3ccncc3)SC2)c1 | 0.735 | 11.2% | -2.51 | 78.1 | 71.1 | 0.84 | 5.82 |
| COc1cc(C2N(c3ccccc3)CCN2c2ccccc2)ccc1OC(C)=O | -18.8 | -13.6% | 0.59 | 96.3 | 94.5 | 0.44 | 2.35 |
| COc1ccc(NC(=O)Nc2ccc3c(c2)N(C)C(=O)CS3)cc1OC | -18.9 | -18.2% | -4.94 | 88 | 75.9 | 2.05 | 5.75 |
| CCCCN(C)CCC(=O)Nc1ccc(OC)cc1OC | -0.81 | -1.21% | -3.73 | 88.5 | 86.4 | 2.29 | -1.48 |
| CCOC(=O)c1c(N)sc(C(=O)N2CCCCCC2)c1C | -20.4 | -21.8% | 0.25 | 96.7 | 91.2 | -0.305 | -0.21 |
| CC(N=C1NS(=O)(=O)c2ccccc21)c1ccccc1 (configuration not stated) | 0.11 | 1.27% | 0.15 | 103 | 96.2 | -0.16 | 5.97 |
| CCC1CCCCN1Cc1nc2c(c(=O)n(C)c(=O)n2C)n1Cc1cccc2ccccc12 (configuration not stated) | -13.7 | -7.96% | -1.54 | 92.5 | 83.1 | 0.67 | 8.51 |
| C=CCSC1=N/C(=C\c2ccsc2)C(=O)S1 | 7.03 | 27.8% | -2.48 | 98.1 | 93 | 0.475 | 0.97 |
| O=C(NCc1cn2ccccc2n1)c1ccc(Br)o1 | -7.75 | -0.96% | -1.31 | 96.5 | 92.3 | 2.42 | 3.98 |
| CCOC(=O)c1cnc2c(C)cccc2c1NCc1ccco1 | -10.5 | -9.38% | -4.61 | 82.5 | 79 | 1.28 | -0.77 |
| CC(=O)c1sc(NC(=O)c2ccco2)nc1-c1ccccc1 | -6.58 | 6.05% | -1.39 | 103 | 87.7 | 1.87 | 1.69 |
| Cc1ccc(Cl)cc1N1CCN(C(=O)CCC(=O)O)CC1 | -10.9 | -29.2% | -1.08 | 95.6 | 91.3 | 1.51 | 2.18 |
| O=C1CCC(C(=O)N(c2ccccc2)C2(C(=O)NC3CCCCC3)CCCCC2)N1 (configuration not stated) | 1.54 | 2.4% | -0.07 | 94.3 | 97.2 | 0.505 | 1.6 |

Reference: PubChem BioAssay
